This note sets out measurements from ChEMBL document CHEMBL1143393, “Indene-based scaffolds. 2. An indole-indene switch: discovery of novel indenylsulfonamides as 5-HT6 serotonin receptor agonists” (J Med Chem, 2009).

Experiment [1] deals with T1, 5-hydroxytryptamine receptor 6 (Homo sapiens, UniProt P50406). The experiment can be described thus: Displacement of [3H]LSD from human 5HT6 receptor expressed in HEK293 cells at 100 uM by liquid scintillation counting. In kind it is cell-based.
The target of experiment [2] is T1, 5-hydroxytryptamine receptor 6. The experiment can be described thus: Displacement of [3H]LSD from human 5HT6 receptor expressed in HEK293 cells by liquid scintillation counting. Type of experiment: cell-based. The method, boiled down: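 Bound ligand was collected on polyethylenimine-pretreated glass fiber filters, washed with 50 mM Tris-Cl pH 7.4, and counted by liquid scintillation. Nonspecific binding was defined with 100 µM serotonin. Triplicate points. IC50 came from linear regression, and Ki was derived by Cheng-Prusoff.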

For experiment [3] the target is unchanged. Nature of the experiment: Agonist activity at human 5HT6 receptor expressed in HEK293F cells assessed as stimulation of cAMP level after 30 mins by HTRF assay […]. Type of experiment: functional, cell-based. A digest of the protocol:
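HEK293F cells stably expressing human 5-HT6 were held overnight in serum-free medium, then 20000 cells/well were placed in Ham's F12 with 1 mM IBMX and 20 µM pargyline. Compound or vehicle was added for 30 min at 37 °C. Results were given as Emax and EC50.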

Experiment [4] addresses T2, Adrenergic receptor alpha-1 (Rattus norvegicus, UniProt P15823+P23944+P43140).
T2 sequence (P15823 whole entry): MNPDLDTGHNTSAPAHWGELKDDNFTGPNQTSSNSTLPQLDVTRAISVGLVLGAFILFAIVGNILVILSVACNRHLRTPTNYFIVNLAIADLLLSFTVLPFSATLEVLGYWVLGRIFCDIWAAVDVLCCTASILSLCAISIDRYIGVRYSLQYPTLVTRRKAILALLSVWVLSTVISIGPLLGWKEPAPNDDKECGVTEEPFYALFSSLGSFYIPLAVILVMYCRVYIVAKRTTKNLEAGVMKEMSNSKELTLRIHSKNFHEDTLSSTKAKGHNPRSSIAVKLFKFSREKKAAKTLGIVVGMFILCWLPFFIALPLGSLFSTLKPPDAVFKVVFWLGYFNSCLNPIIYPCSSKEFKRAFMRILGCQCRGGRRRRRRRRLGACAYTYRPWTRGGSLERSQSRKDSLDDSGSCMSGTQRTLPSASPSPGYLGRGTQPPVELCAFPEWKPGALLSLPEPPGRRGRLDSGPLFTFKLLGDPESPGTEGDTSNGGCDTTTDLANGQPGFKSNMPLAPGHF
T2 sequence (P23944 whole entry): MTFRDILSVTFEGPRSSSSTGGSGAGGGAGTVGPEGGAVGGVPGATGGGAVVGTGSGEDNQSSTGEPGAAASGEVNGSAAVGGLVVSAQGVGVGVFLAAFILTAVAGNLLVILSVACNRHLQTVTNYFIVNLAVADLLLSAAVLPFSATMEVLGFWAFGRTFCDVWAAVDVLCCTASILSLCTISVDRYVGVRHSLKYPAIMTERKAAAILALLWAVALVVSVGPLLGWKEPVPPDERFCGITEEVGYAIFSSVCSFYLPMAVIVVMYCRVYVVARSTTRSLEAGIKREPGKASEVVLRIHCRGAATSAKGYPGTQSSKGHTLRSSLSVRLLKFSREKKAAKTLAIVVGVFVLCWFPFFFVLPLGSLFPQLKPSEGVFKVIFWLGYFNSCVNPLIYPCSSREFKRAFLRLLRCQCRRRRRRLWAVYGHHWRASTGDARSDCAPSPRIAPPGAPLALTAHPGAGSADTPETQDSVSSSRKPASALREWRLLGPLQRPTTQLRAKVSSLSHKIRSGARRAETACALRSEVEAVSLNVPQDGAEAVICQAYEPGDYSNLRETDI
T2 sequence (P43140 whole entry): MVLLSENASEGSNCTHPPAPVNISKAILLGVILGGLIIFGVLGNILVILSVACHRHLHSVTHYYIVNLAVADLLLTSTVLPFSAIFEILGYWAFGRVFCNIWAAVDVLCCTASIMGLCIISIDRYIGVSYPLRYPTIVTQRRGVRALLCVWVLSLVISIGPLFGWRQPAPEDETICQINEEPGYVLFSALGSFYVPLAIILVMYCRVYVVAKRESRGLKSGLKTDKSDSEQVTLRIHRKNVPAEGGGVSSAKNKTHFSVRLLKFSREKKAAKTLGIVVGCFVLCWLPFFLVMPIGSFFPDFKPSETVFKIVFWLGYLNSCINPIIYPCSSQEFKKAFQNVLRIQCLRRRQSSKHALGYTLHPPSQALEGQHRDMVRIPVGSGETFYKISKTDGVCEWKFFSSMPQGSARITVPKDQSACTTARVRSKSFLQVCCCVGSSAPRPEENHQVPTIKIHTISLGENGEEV
Nature of the experiment: Inhibition of rat adrenergic alpha1 receptor.

For experiment [5], the target named is T3, Alpha-2A adrenergic receptor (Homo sapiens, UniProt P08913).
T3 sequence (P08913 whole entry): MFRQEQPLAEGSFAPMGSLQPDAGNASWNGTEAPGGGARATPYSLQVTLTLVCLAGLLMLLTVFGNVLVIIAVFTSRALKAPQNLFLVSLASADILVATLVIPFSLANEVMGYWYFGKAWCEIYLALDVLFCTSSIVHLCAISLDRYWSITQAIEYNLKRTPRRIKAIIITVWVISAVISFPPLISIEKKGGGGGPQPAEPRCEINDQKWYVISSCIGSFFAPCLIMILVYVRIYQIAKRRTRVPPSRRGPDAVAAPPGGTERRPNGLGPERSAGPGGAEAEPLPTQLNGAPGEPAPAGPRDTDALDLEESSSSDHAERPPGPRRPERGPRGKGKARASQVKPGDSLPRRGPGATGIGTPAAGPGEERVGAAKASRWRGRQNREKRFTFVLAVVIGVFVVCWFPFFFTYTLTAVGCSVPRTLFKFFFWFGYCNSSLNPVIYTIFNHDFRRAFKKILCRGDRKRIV
Nature of the experiment: Inhibition of human adrenergic alpha2A receptor.

Experiment [6] has as its target T4, 5-hydroxytryptamine receptor 1A (Homo sapiens, UniProt P08908).
T4 sequence (P08908 whole entry): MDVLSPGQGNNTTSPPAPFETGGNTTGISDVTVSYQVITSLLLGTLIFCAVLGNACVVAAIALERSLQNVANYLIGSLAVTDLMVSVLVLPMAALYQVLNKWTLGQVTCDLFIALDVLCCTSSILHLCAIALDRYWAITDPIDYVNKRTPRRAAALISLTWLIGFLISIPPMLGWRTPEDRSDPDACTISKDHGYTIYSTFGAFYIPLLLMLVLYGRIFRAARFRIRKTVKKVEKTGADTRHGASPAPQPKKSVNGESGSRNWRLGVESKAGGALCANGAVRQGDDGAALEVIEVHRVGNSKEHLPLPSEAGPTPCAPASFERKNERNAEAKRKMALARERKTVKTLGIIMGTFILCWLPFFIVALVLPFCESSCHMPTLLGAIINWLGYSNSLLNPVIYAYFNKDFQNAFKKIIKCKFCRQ
Nature of the experiment: Inhibition of human 5HT1A receptor.

Experiment [7] has as its target T5, 5-hydroxytryptamine receptor 2C (Homo sapiens, UniProt P28335).
T5 sequence (P28335 whole entry): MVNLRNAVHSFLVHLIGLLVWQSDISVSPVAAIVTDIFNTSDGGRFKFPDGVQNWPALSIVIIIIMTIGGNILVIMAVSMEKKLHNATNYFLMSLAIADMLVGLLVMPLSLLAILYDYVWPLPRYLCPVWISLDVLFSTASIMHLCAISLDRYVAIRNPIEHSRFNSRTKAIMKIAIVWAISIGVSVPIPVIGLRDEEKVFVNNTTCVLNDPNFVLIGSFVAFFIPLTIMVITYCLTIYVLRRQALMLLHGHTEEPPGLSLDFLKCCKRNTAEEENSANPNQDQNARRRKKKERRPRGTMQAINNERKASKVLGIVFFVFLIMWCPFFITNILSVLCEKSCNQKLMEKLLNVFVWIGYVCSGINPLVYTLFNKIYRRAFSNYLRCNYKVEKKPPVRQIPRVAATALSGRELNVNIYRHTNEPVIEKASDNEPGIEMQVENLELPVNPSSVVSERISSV
Nature of the experiment: Inhibition of human 5HT2C receptor.

Experiment [8] has as its target Sodium-dependent serotonin transporter (Homo sapiens, UniProt P31645). The experiment can be described thus: Inhibition of human SERT.
Experiment [9] deals with T1, 5-hydroxytryptamine receptor 6. The experiment can be described thus: Displacement of [3H]LSD from human 5HT6 receptor expressed in HEK293 cells at 1 uM by liquid scintillation counting. In kind it is cell-based.

Where only a bound is given, the exact number is not on record here.

T1 sequence (P50406 whole entry): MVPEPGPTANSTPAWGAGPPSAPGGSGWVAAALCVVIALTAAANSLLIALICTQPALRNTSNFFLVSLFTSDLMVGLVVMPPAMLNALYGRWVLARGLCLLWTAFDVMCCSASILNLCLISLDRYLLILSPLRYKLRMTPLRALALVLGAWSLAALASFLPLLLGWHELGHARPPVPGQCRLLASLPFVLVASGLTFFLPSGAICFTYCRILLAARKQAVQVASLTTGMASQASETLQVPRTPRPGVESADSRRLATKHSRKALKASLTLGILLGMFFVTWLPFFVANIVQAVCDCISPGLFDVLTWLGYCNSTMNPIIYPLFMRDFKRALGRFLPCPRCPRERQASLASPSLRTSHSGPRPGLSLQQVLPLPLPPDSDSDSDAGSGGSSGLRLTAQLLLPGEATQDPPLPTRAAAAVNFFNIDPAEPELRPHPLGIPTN
Sequence of Sodium-dependent serotonin transporter (P31645 whole entry): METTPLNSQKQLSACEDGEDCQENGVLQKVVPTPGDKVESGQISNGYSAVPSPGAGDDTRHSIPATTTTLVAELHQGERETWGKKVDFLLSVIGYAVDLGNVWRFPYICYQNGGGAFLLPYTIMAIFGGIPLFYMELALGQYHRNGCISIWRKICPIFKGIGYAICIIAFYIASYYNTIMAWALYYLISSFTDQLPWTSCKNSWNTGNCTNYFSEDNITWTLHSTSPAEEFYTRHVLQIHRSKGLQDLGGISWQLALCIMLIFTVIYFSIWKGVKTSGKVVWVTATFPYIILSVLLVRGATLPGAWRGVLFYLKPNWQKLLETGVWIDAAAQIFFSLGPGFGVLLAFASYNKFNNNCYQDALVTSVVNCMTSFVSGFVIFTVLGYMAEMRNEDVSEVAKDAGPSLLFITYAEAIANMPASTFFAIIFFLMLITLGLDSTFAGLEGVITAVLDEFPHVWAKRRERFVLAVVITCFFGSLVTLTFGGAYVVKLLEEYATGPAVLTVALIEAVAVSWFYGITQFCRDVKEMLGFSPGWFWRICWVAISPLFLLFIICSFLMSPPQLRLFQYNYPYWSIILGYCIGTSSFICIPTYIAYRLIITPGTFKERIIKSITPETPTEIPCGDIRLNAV

In turn, `Cc1c(S(=O)(=O)Nc2ccc3c(c2)C(CCN(C)C)=CC3(C)C)sc2ccc(Cl)cc12` returned an Activity in experiment [1] of 2%.

In [1], `CC1=C(CCN2CCCC2)c2cc(NS(=O)(=O)c3cccc4nsnc34)ccc2C1` gave an Activity of 19%.

Turning to `CC1=C(CCN(C)C)c2cc(NS(=O)(=O)c3cccc4ccccc34)ccc2C1`, the Ki in experiment [2] came to 276 nM. The Activity in [1] was found to be 78%.

For `CN(C)CCc1cn(S(=O)(=O)c2ccccc2)c2ccccc12`, the inhibition constant Ki in experiment [2] was found to be 3 nM.

Compound `CN(C)CCC1=CCc2ccc(NS(=O)(=O)c3c(Cl)nc4sccn34)cc21` registered an inhibition constant Ki in experiment [2] of 10 nM. This compound registered an Activity in experiment [1] of 87%. Further, the Emax in experiment [3] worked out at 99%. The EC50 in [3] (read-out: EC50) came out at 0.3 nM. For the same compound, the half-maximal inhibitory concentration (IC50) in experiment [4] was > 10 µM; in experiment [5], > 1000 nM; in [6], > 1000 nM; in [7], > 1000 nM; in experiment [8], > 10 µM.

For `CC1=C(CCN(C)C)c2cc(NS(=O)(=O)c3c(Cl)nc4sccn34)ccc2C1`, the inhibition constant (Ki) in experiment [2] was 4.5 nM. For the same compound, the Activity in experiment [9] came to 100%. Moreover, the Emax in experiment [3] stood at 98%. Further, in experiment [3] (read-out: EC50), the EC50 is 0.9 nM. Further, the concentration for half-maximal inhibition (IC50) was > 10 µM in experiment [4]; > 1000 nM in [5]; > 1000 nM in experiment [6]; 1130 nM in [7]; > 10 µM in experiment [8].

As to `O=S(=O)(Nc1ccc2c(c1)C(CCN1CCCCC1)=CC2)c1c(Cl)nc2sccn12`, the inhibition constant Ki in [2] came to 31 nM. Besides, the Activity in [1] turned out to be 81%. Also, the Emax in [3] was -58%.

`CC1=C(CCN2CCCC2)c2cc(NS(=O)(=O)c3c(Cl)nc4sccn34)ccc2C1` returned an inhibitory constant (Ki) in experiment [2] of 17 nM. In experiment [1], the Activity is 81%. In [3], the Emax was 37%.

Compound `CC1=C(CCN(C)C)c2cc(NS(=O)(=O)c3ccc(N)cc3)ccc2C1` showed an Activity in experiment [1] of 4%.

In experiment [1], `CC1=C(CCN2CCCC2)c2cc(NS(=O)(=O)c3ccc(N)cc3)ccc2C1` had an Activity of 63%.

In [2], `CNc1cc(NS(=O)(=O)c2ccc(N)cc2)nc(NC)n1` came in with a Ki of 47 nM.

As to `CC1=C(CCN(C)C)c2cc(NS(=O)(=O)c3ccc4ccccc4c3)ccc2C1`, in [1], the Activity came to 71%. Further, the Emax in [3] is 98%. Further, the EC50 in experiment [3] (read-out: EC50) came out at 3.2 nM. For the same compound, the half-inhibitory concentration (IC50) in experiment [5] and in [6] was > 1000 nM in each case.

As to `CN(C)CCC1=CC(C)(C)c2ccc(NS(=O)(=O)c3c(Cl)nc4sccn34)cc21`, the Activity in experiment [1] was found to be 24%.

As to `CN(C)CCc1c[nH]c2ccc(NS(=O)(=O)c3ccc4c(Cl)cccc4c3)cc12`, the Emax in experiment [3] was found to be 96%. Also, the EC50 in experiment [3] (read-out: pEC50 (converted)) is 0.295 nM.

On to `CC1=C(CCN(C)C)c2cc(S(=O)(=O)Nc3cccc4ccccc34)ccc2C1`, for which the Activity in [1] was determined as 51%. In addition, the Emax in experiment [3] came to 95%. Besides, the EC50 in [3] (read-out: EC50) was 14 nM. Moreover, the IC50 is 1100 nM in experiment [5] and > 1000 nM in [6].

On to `CC1=C(CCN(C)C)c2cc(NS(=O)(=O)c3csc4ccccc34)ccc2C1`, for which, in experiment [2], the Ki worked out at 53 nM. Also, the Activity in [1] turned out to be 88%. In [3], the Emax is 101%. In addition, in experiment [3] (read-out: EC50), the EC50 was determined as 0.3 nM. Besides, the IC50 was 700 nM in experiment [5] and 1140 nM in experiment [6].

Turning to `CCN(c1ccc2c(c1)C(CCN(C)C)=C(C)C2)S(=O)(=O)c1sc(C)c2cc(Cl)ccc12`, in [1], the Activity was 3%.

The compound `CC1=C(CCN(C)C)c2cc(NS(=O)(=O)c3cccc4nsnc34)ccc2C1` showed an Activity in [1] of 16%.

For the compound `CC1=C(CCN2CCCC2)c2cc(NS(=O)(=O)c3sc4ccc(Cl)cc4c3C)ccc2C1`, the Activity in experiment [9] was 100%. For the same compound, in experiment [3], the Emax came to 78%.
